Bioassay records from PubChem BioAssay.
Cav3 T inh – blocks human Cav3.2 T-type calcium channel; O95180; Cav3.2-expressing cells, Fluo-4 calcium fluorescence FDSS; hits give low values; B-score at 10 µM; 100,000 compounds, 4% hits;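 active means single-dose well whose peak fluorescence ratio is a statistical outlier from its plate by either plate-standardised score or position-corrected B-score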
Rev-RRE block – inhibitors of HIV-1 Rev-RRE RNA interaction. P05866. Rev peptide-RRE RNA binding, FRET. inhibition, % at 8 µM. 97,000 compounds, 0.79% hits;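 active means inhibition above the screen-wide mean plus 3 SD, cut at about 35% in these data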;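 further: 0% = median DMSO wells and 100% = median Neomycin B control wells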
Target sequence (P05866 whole entry, looked up): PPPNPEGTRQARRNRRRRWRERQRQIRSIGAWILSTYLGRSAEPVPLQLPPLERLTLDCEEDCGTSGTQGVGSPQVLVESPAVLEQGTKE
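Assay system: Labelled RRE RNA duplex and labelled Rev peptide | Times: 5 min preincubation and 15 min binding, 25 °C | Detection: FRET, ex 480 nm, em 540 and 671 nm | Evaluation: % inhibition of FRET ratio versus controls | Benchmarks: DMSO wells as 0% and neomycin B wells as 100% inhibition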
Pyk2 oligo antag – antagonists of human Pyk2 oligomerization; 99,000 compounds, 0.83% hits; z-score (the deposit names both 25 µM and 10 µM); Q293 cells, Pyk2 FERM NanoBiT luminescence; hits give low values; AID 1347419;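 active means Z-score of -3 or lower, scaled per plate to the spread of control and sample wells; inactive means z-score above -3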;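 further: negative z-score means lost luminescence so less FERM oligomerization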
hDAT+cocaine – human DAT dopamine uptake with cocaine, either direction. B-score at 10 µM. 110,000 compounds, 1.3% hits. AID 449768. LLC-PK1 hDAT cells, [14C]-dopamine uptake with cocaine IC80; actives deviate in either direction. Q01959;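 active means Z score or B-score, a plate-position-corrected score, falls beyond the plate's 99.7% confidence bounds, in either direction; inactive means both scores lie inside the 99.7% bounds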;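 further: scored against the spread of the other compound wells on the same plate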
Target sequence (Q01959 whole entry, looked up): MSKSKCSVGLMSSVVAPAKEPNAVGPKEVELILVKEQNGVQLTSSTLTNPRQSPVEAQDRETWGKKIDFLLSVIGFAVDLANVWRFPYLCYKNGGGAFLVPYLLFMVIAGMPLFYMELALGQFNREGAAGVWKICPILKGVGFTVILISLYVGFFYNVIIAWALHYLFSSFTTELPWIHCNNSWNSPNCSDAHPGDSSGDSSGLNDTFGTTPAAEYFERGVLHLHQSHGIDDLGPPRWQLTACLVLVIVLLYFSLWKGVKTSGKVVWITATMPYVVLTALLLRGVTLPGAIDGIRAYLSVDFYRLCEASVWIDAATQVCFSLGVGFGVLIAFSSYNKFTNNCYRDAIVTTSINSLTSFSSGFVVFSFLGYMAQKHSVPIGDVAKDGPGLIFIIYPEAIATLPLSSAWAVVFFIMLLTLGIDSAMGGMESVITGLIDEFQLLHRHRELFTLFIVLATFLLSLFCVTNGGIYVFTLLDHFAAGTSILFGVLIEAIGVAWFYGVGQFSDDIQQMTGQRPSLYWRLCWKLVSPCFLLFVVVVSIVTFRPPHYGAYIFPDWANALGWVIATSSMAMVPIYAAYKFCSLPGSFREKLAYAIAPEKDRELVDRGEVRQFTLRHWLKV
Measles CPE – protection of cells from measles virus | Measles virus-infected cells, CPE protection, absorbance | protection (pct of control), % at 4 µM | 140,000 compounds, 1.5% hits; in the data active means protection mostly above about 24%, no sharp cut-off; inactive means mostly below about 26%
Phagocytosis inh – macrophage phagocytosis inhibition; 110,000 compounds, 0.07% hits; J774A.1 macrophage IgG-bead phagocytosis, imaging; inhibition, % at 5 µM;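 active means inhibition above the mean of the plate negative controls plus 5 SD, cut at about 13% in these data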;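 further: phagocytic index as fraction of beads internalized from green versus red external bead signal; plate controls were DMSO negative control for no effect and cytochalasin-D positive control for full effect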
The depositor's hits bear a star; . = no result shown; + = active, no number; [ ] = another dose, or the depositor's remark. Hits are enriched below; roughly 5.9% of the tested compounds scored in any of these assays.

SMILES | Cav3 T inh | Rev-RRE block | Pyk2 oligo antag | hDAT+cocaine | Measles CPE | Phagocytosis inh
CCOC(=O)Cc1c(C)nc2c(-c3cccc(Br)c3)c[nH]n2c1=O | -5.8* | . | 0.84 | 0.99 | 5 | -1
COc1ccc([C@@]2(O)c3c(ccc(CC=C(C)C)c3O)NC(=O)[C@@H]2OC)cc1 | -2.5 | . | . | 1.5 | . | .
CC(Oc1ccccc1)c1ccnn1S(=O)(=O)c1ccccc1 (configuration not stated) | -6.4* | 8 | -0.71 | -0.31 | 4 | -2
Cc1cc(=O)oc2cc(OCC(=O)OCC(=O)Nc3ccc(C(C)C)cc3)ccc12 | . | . | . | . | 3 | -1
CC1=C(C(=O)OCc2ccccc2)C(c2ccc(Cl)cc2Cl)NC(=O)N1CCCC(=O)O (configuration not stated) | 0.36 | . | . | 1.7 | 2 | .
CCC(CC)NC(=O)c1cccc(NC(=O)C(C)C)c1 | . | . | . | . | 4 | -4
O=C(/C=C/c1ccc([N+](=O)[O-])cc1)NCCSc1ccccc1 | -3.8* | 3 | 1.3 | -0.17 | 2 | 1
O=c1c2c3c(sc2nc2n1CCCCC2)CCCCC3 | 0.012 | 10 | -1.1 | -0.81 | 14 | 0
O=C(CSc1nnc(Cc2cccs2)n1Cc1ccco1)Nc1ccc(Br)cc1 | -4* | 11 | 0.6 | 0.73 | 20 | 1
Cc1cc(C)c(S(=O)(=O)n2ccc(-c3ccc(OCCN(C)c4ccccn4)cc3)n2)c(C)c1 | -0.61 | 17 | 0.72 | 0.39 | 4 | .
CCOC(=O)c1c(NC(=O)CCc2ccc(CC)o2)sc(C)c1C | -4.5* | 2 | 0.6 | -1.9 | 1 | -2
Cc1c(/C=C/C(=O)c2ccccc2)cnn1C | 1.4 | -3 | -0.4 | 0.035 | 3 | .
COc1cc(C(Nc2ccccn2)c2ccc3ccc(C)nc3c2O)cc(OC)c1O (configuration not stated) | 0.38 | 1 | -1.6 | 1.5 | 41* | -1
Cc1csc(NC(CO)c2nc3ccccc3n2CCOCCO)n1 (configuration not stated) | 0.94 | . | . | 0.0048 | . | .
CCCn1c(N)c(C(c2ccc(C(=O)OC)cc2)N2CCN(c3ccccc3)CC2)c(=O)[nH]c1=O (configuration not stated) | -2.6 | -3 | -0.39 | 0.065 | 42* | 0
O=C(O)c1ccoc1CN1CCCCC1 | 0.17 | 5 | 0.23 | -0.55 | 7 | .
CC(CNC(=O)C(C)(C)C)NC(=O)C(C)(C)C (configuration not stated) | . | . | . | . | 20 | -3
COc1cc(OC)cc(C(=O)N(Cc2cc3cc(C)ccc3[nH]c2=O)C(C)C)c1 | -0.55 | -1 | 0.83 | 0.67 | 44* | 1
S=C1NC[C@H](CC2CCCCC2)N1CC1CCCCC1 | 0.1 | . | . | -0.0037 | . | .
C[C@]12C=CC(=O)C=C1CCC1C3CC[C@](O)(C(=O)CO)[C@@]3(C)CC3OC312 (some centres not stated) | . | . | . | . | 42* | 1
COc1cccc(OC)c1C(=O)N1CCN(S(=O)(=O)c2ccc(C)cc2)CC1 | 0.71 | 1 | 0.55 | 0.61 | 42* | -1
C1=C(c2ccc(-c3ccccc3)cc2)Nc2ncnn2C1c1ccco1 (configuration not stated) | . | 118*[fluorescence artefact?] | -1.6 | 0.18 | 5 | -2
CCCCC(=O)Nc1ccc(C(=O)Nc2ccc(S(=O)(=O)Nc3nccc(C)n3)cc2)cc1 | . | . | . | . | 10 | 4
C/C(CC(C)(C)C1CCCCC1)=N\NC(N)=S | -4.6* | -5 | 1.5 | -1 | 0 | .
C[n+]1cccc(CNC(=O)/C=N/O)c1 | 0.33 | 2 | -0.04 | 0.74 | + | .
SMILES | Cav3 T inh | Rev-RRE block | Pyk2 oligo antag | hDAT+cocaine | Measles CPE | Phagocytosis inh
CCSc1nnc(NC(=O)CSc2ncccn2)s1 | 0.3 | 1 | 0.16 | -1 | 4 | 0
Cc1ccc(C(=O)Nc2nc(=O)n(C(=O)c3ccccc3C)s2)cc1 | -7.4* | 3 | 0.1 | 0.3 | 5 | -2
CCOc1cc(/C=C2\C(=O)N(c3nc(-c4ccc(Br)cc4)cs3)N=C2c2ccccc2)ccc1O | . | 58* | -0.62 | . | 0 | 0
NC(=O)CC[C@@H]1NC(=O)[C@H](Cc2ccc(O)cc2)NC(=O)c2cc([N+](=O)[O-])cc(F)c2OCC[C@@H](C(N)=O)NC1=O | -0.56 | . | . | -0.69 | 31* | .
CCCCN1CC2([N+](=O)[O-])C=CC(=O)C([N+](=O)[O-])(C1)C2CC(=O)c1ccccc1 (configuration not stated) | . | . | . | . | 6 | -7
CC(C)Cn1c(C(C)C)nc([N+](=O)[O-])c1S(=O)(=O)c1ccc(F)cc1 | -3.2 | 4 | -0.66 | -0.42 | 26 | .
Cc1cc(C)nc(N(C#N)Cc2ccc(Br)cc2)n1 | -1.9 | 10 | -3.1* | -0.79 | 13 | 2
CC1(c2cccc3ccccc23)NC(=O)N(CC(=O)NC2CCS(=O)(=O)C2)C1=O (configuration not stated) | . | . | . | . | 5 | -5
COc1ccc(CCNC(=O)NC23CC4CC(CC(C4)C2)C3)cc1 | 0.58 | 8 | -0.14 | -1.6 | 4 | 2
CCOc1cc(CNn2cn[nH]c2=S)cc(Cl)c1OCc1ccccc1F | . | . | . | . | 22 | -14
CCO[C@H]1OC(C(=O)O)=C[C@@H](c2ccccc2)[C@@H]1CCCO | 1.3 | . | . | -0.65 | . | .
CCOC(=O)C(C)n1cnc2c(nnn2Cc2ccc(Cl)cc2)c1=O (configuration not stated) | -4.5* | -3 | 0.43 | 0.73 | 1 | -2
CCOC(=O)c1cccc(NC(=O)CN(c2ccc(OC)cc2)S(=O)(=O)c2c(C)noc2C)c1 | -4.9* | 1 | -0.99 | 0.06 | 1 | 1
CC1(NC(=O)CC[N+](C)(C)CCO)CS(=O)(=O)CC1S(=O)(=O)[O-] (configuration not stated) | . | . | . | . | 5 | .
COc1ccc(CC(=O)OCC(=O)NC(=O)NC23CC4CC(CC(C4)C2)C3)cc1 | -8* | 7 | -0.31 | 0.54 | 3 | 0
O=C(/C=C/c1ccccc1)NC(NC(=S)Nc1ccc(C(=O)O)cc1)C(Cl)(Cl)Cl (configuration not stated) | . | . | . | . | 45* | .
CCc1ccc2nc(SCC(=O)N3CC(=O)Nc4ccccc43)c(C#N)cc2c1 | 0.22 | 33 | -3.4* | -1 | 14 | .
O=C(CS(=O)CC(=O)N(c1cccc(F)c1)C(C(=O)NC1CCCCC1)c1ccco1)Nc1ccc(F)cc1 (configuration not stated) | . | . | . | . | 5 | -3
Cc1ccc(-n2nc3c(c2NC(=O)c2ccc(Br)o2)CSC3)c(C)c1 | -1.7 | 0 | -0.55 | -0.49 | 12 | -1
N#Cc1ccc(C(c2nnnn2C2CCCC2)N2CCC(Cc3ccccc3)CC2)cc1 (configuration not stated) | -6.2* | 9 | -1.1 | -0.35 | 8 | 0
COc1ccccc1N1CCN(C(=O)c2ccc(C(C)(C)C)cc2)CC1 | -5* | 4 | -1.9 | 0.86 | 0 | 1
O=C(N/N=C/c1ccc2c(c1)OCO2)C(O)c1ccccc1 (configuration not stated) | . | . | . | . | 17 | 1
CC(C(=O)OCC(=O)Nc1ccc2c(c1)OCO2)N1C(=O)c2ccccc2C1=O (configuration not stated) | -0.59 | 3 | 1.3 | -0.52 | . | 10
